Experimental data: ChEMBL document CHEMBL4364301 (Eur J Med Chem, 2019)

Experiments:
Format in all cases: functional
DU-145 = assay: Antiproliferative activity against human DU145 cells assessed as reduction in cell growth incubated for 96 hrs by propidium iodide based 2D monolayer assay; conditions: for IC50: DU-145, 96 h
Summary of the method: (§1)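 After 24 h recovery, compound in medium or medium alone (control wells) was added at 10 half-log concentrations from 0.0032 to 100 µM, in triplicate, with at most 0.3% DMSO. After 96 h, wells were PBS-washed, stained with 7 µg/ml PI and 0.1% Triton X-100, and fluorescence read at 530/620 nm. IC50 came from a 4-parameter fit, geometric mean.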

VCaP = assay: Antiproliferative activity against human VCaP cells assessed as reduction in cell growth incubated for 96 hrs by propidium iodide based 2D monolayer assay
Summary of the method: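 VCaP cells in RPMI 1640 with 10% FCS at 37 °C, 5% CO2, seeded 4,000–20,000 cells/well and left 24 h before dosing. Compounds from DMSO stocks were diluted in half-log steps in medium, 10 concentrations 0.0032–100 μM, triplicate wells, max 0.3% DMSO. After 96 h, cells were washed, stained with 7 μg/ml propidium iodide plus 0.1% Triton X-100 for 1–2 h at room temperature, and fluorescence read at ex 530/em 620 nm.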

LNCaP = assay: Antiproliferative activity against human LNCAP cells assessed as reduction in cell growth incubated for 96 hrs by propidium iodide based 2D monolayer assay; summary of the method: as §1
CWR22R = assay: Antiproliferative activity against human 22Rv1 cells assessed as reduction in cell growth incubated for 96 hrs by propidium iodide based 2D monolayer assay; conditions: for IC50: 22Rv1, 96 h; summary of the method: as §1

Compound	IC50 (DU-145)	IC50 (VCaP)	IC50 (LNCaP)	IC50 (CWR22R)	Activity (DU-145)	Activity (VCaP)	Activity (LNCaP)	Activity (CWR22R)
CC(O)(COc1ccc(C#N)cc1)C(=O)Nc1cccc(S(F)(F)(F)(F)F)c1 (racemic)	42.6 µM	26.6 µM	30 µM	32.5 µM	–	–	–	–
CC(O)(CS(=O)(=O)c1ccc(F)cc1)C(=O)Nc1cccc(S(F)(F)(F)(F)F)c1 (racemic)	48.8 µM	37.9 µM	32.6 µM	38.9 µM	–	–	–	–
CC(O)(COc1cccc(OC(F)(F)F)c1)C(=O)Nc1cccc(S(F)(F)(F)(F)F)c1 (racemic)	30.1 µM	28.6 µM	15.2 µM	18.8 µM	–	–	–	–
CC(O)(CS(=O)(=O)c1ccc(S(F)(F)(F)(F)F)cc1)C(=O)Nc1ccc(C#N)cc1C(F)(F)F (racemic)	25.6 µM	43 µM	17.8 µM	19.4 µM	–	–	–	–
CC(O)(COc1cccc(C(F)(F)C(F)(F)F)c1)C(=O)Nc1cc(C(F)(F)F)cc(C(F)(F)F)c1 (racemic)	8.5 µM	9.5 µM	4.4 µM	4.1 µM	–	–	–	–
CC(O)(CS(=O)(=O)c1ccc(S(F)(F)(F)(F)F)cc1)C(=O)Nc1ccc([N+](=O)[O-])cc1C(F)(F)F (racemic)	17.7 µM	28.6 µM	12.5 µM	18.7 µM	–	–	–	–
CC(O)(CS(=O)(=O)c1cccc(S(F)(F)(F)(F)F)c1)C(=O)Nc1ccc([N+](=O)[O-])cc1C(F)(F)F (racemic)	100 µM	100 µM	6.5 µM	100 µM	–	–	–	–
CC(O)(COc1ccc(C#N)c(F)c1)C(=O)Nc1cccc(S(F)(F)(F)(F)F)c1 (racemic)	74.8 µM	91.9 µM	83.7 µM	63.4 µM	–	–	–	–
CC(O)(CS(=O)(=O)c1ccccc1OC(F)(F)F)C(=O)Nc1ccc(S(F)(F)(F)(F)F)cc1 (racemic)	19.5 µM	19.9 µM	12.7 µM	16 µM	–	–	–	–
CC(O)(CS(=O)(=O)c1cccc(C(F)(F)F)c1)C(=O)Nc1ccc(S(F)(F)(F)(F)F)cc1 (racemic)	31.9 µM	32 µM	21 µM	23.8 µM	–	–	–	–
CC(O)(CS(=O)(=O)c1cccc(S(F)(F)(F)(F)F)c1)C(=O)Nc1ccc(S(F)(F)(F)(F)F)cc1 (racemic)	34 µM	24.8 µM	31.3 µM	39.9 µM	–	–	–	–
CC(O)(CS(=O)(=O)c1ccc(C(F)(F)F)cc1)C(=O)Nc1ccc(S(F)(F)(F)(F)F)cc1 (racemic)	29.3 µM	27.7 µM	20.7 µM	28.9 µM	–	–	–	–
CC(O)(COc1ccc(C#N)cc1C(F)(F)F)C(=O)Nc1cccc(S(F)(F)(F)(F)F)c1 (racemic)	22.8 µM	30.6 µM	16.4 µM	18.3 µM	–	–	–	–
CC(O)(COc1cccc(C(F)(F)C(F)(F)F)c1)C(=O)Nc1ccc(C(F)(F)F)cc1 (racemic)	7.6 µM	8.1 µM	3.9 µM	3.6 µM	–	–	–	–
CC(O)(CS(=O)(=O)c1ccc(OC(F)(F)F)cc1)C(=O)Nc1cccc(S(F)(F)(F)(F)F)c1 (racemic)	35.6 µM	15.1 µM	10.7 µM	31.2 µM	–	–	–	–
CC(O)(CS(=O)(=O)c1cccc(C(F)(F)F)c1)C(=O)Nc1cccc(S(F)(F)(F)(F)F)c1 (racemic)	37.3 µM	35.5 µM	21.8 µM	24.6 µM	–	–	–	–
CC(O)(CS(=O)(=O)c1ccc(S(F)(F)(F)(F)F)cc1)C(=O)Nc1cccc(S(F)(F)(F)(F)F)c1 (racemic)	17.4 µM	17.2 µM	11.7 µM	12.3 µM	–	–	–	–
CC(O)(COc1cccc(C(F)(F)F)c1)C(=O)Nc1cccc(S(F)(F)(F)(F)F)c1 (racemic)	31.7 µM	22.5 µM	28.8 µM	28.9 µM	–	–	–	–
CC(O)(CS(=O)(=O)c1cc(C(F)(F)F)cc(C(F)(F)F)c1)C(=O)Nc1cccc(S(F)(F)(F)(F)F)c1 (racemic)	13.7 µM	10.4 µM	9.7 µM	9.3 µM	–	–	–	–
CC(O)(CS(=O)(=O)c1ccc(S(F)(F)(F)(F)F)cc1)C(=O)Nc1ccc([N+](=O)[O-])c(C(F)(F)F)c1 (racemic)	17.7 µM	19.2 µM	10 µM	14.7 µM	–	–	–	–
CC(O)(CS(=O)(=O)c1ccccc1C(F)(F)F)C(=O)Nc1cccc(S(F)(F)(F)(F)F)c1 (racemic)	27.3 µM	40.8 µM	24.9 µM	27.7 µM	–	–	–	–

Compound	IC50 (DU-145)	IC50 (VCaP)	IC50 (LNCaP)	IC50 (CWR22R)	Activity (DU-145)	Activity (VCaP)	Activity (LNCaP)	Activity (CWR22R)
CC(O)(CS(=O)(=O)c1ccc(OC(F)(F)F)cc1)C(=O)Nc1ccc(S(F)(F)(F)(F)F)cc1 (racemic)	39.3 µM	95.8 µM	92.8 µM	51.9 µM	–	–	–	–
CC(O)(CS(=O)(=O)c1ccccc1C(F)(F)F)C(=O)Nc1ccc(S(F)(F)(F)(F)F)cc1 (racemic)	29.4 µM	23.8 µM	10.8 µM	17.4 µM	–	–	–	–
CC(O)(CS(=O)(=O)c1cc(C(F)(F)F)cc(C(F)(F)F)c1)C(=O)Nc1ccc(S(F)(F)(F)(F)F)cc1 (racemic)	24.4 µM	15.8 µM	13.3 µM	12.7 µM	–	–	–	–
CC(O)(CS(=O)(=O)c1cccc(S(F)(F)(F)(F)F)c1)C(=O)Nc1ccc([N+](=O)[O-])c(C(F)(F)F)c1 (racemic)	17.2 µM	24.6 µM	13.8 µM	14.8 µM	–	–	–	–
CC(O)(CS(=O)(=O)c1ccc(S(F)(F)(F)(F)F)cc1)C(=O)Nc1ccc(S(F)(F)(F)(F)F)cc1 (racemic)	28.9 µM	15.7 µM	29.2 µM	17.3 µM	–	–	–	–
CC(O)(COc1ccccc1C(F)(F)F)C(=O)Nc1cccc(S(F)(F)(F)(F)F)c1 (racemic)	52.2 µM	36.7 µM	26.3 µM	34.9 µM	–	–	–	–
CC(O)(COc1cc(C(F)(F)F)cc(C(F)(F)F)c1)C(=O)Nc1cccc(C(F)(F)C(F)(F)F)c1 (racemic)	9.8 µM	8 µM	4.7 µM	4.5 µM	–	–	–	–
CC(O)(COc1ccc(OC(F)(F)F)cc1)C(=O)Nc1cccc(S(F)(F)(F)(F)F)c1 (racemic)	19.1 µM	20.2 µM	12.7 µM	12.9 µM	–	–	–	–
CC(O)(COc1ccc(C(F)(F)F)cc1)C(=O)Nc1cccc(S(F)(F)(F)(F)F)c1 (racemic)	13.6 µM	13.3 µM	9.6 µM	3.6 µM	–	–	–	–
CC(O)(COc1cccc(S(F)(F)(F)(F)F)c1)C(=O)Nc1ccc(C(F)(F)F)cc1 (racemic)	21 µM	23.8 µM	12.8 µM	15.8 µM	–	–	–	–
CC(O)(CS(=O)(=O)c1cccc(S(F)(F)(F)(F)F)c1)C(=O)Nc1cccc(S(F)(F)(F)(F)F)c1 (racemic)	29.4 µM	19 µM	11.7 µM	15.4 µM	–	–	–	–
CC(O)(CS(=O)(=O)c1cccc(OC(F)(F)F)c1)C(=O)Nc1ccc(S(F)(F)(F)(F)F)cc1 (racemic)	26.5 µM	23.7 µM	21.7 µM	22.4 µM	–	–	–	–
CC(O)(COc1ccc(S(F)(F)(F)(F)F)cc1)C(=O)Nc1ccc(C(F)(F)F)cc1 (racemic)	27.4 µM	14.7 µM	11.7 µM	12.9 µM	–	–	–	–
CC(O)(COc1cccc(S(F)(F)(F)(F)F)c1)C(=O)Nc1cccc(S(F)(F)(F)(F)F)c1 (racemic)	30.7 µM	26.7 µM	10.9 µM	27.3 µM	–	–	–	–
CC(O)(CS(=O)(=O)c1ccc(F)cc1)C(=O)Nc1ccc(S(F)(F)(F)(F)F)cc1 (racemic)	27.7 µM	34.2 µM	18.2 µM	20.6 µM	–	–	–	–
CC(O)(COc1ccccc1OC(F)(F)F)C(=O)Nc1cccc(S(F)(F)(F)(F)F)c1 (racemic)	38.1 µM	27.7 µM	16.1 µM	30 µM	–	–	–	–
CC(O)(CS(=O)(=O)c1cccc(OC(F)(F)F)c1)C(=O)Nc1cccc(S(F)(F)(F)(F)F)c1 (racemic)	31.5 µM	20.2 µM	15.1 µM	20.1 µM	–	–	–	–
CC(O)(CS(=O)(=O)c1cccc(S(F)(F)(F)(F)F)c1)C(=O)Nc1ccc(C#N)cc1C(F)(F)F (racemic)	22.1 µM	20.8 µM	12.9 µM	14.3 µM	–	–	–	–
CC(O)(CS(=O)(=O)c1ccccc1OC(F)(F)F)C(=O)Nc1cccc(S(F)(F)(F)(F)F)c1 (racemic)	29.1 µM	13.9 µM	9 µM	17.1 µM	–	–	–	–
CC(O)(CS(=O)(=O)c1ccc(F)cc1)C(=O)Nc1ccc(C#N)c(C(F)(F)F)c1 (racemic) [BICALUTAMIDE]	–	–	–	–	Dose-dependent effect	Dose-dependent effect	Dose-dependent effect	Dose-dependent effect
